Calls of active or inactive are those of the source.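 The calls were made as follows: active = compounds whose fitted curve reaches a 35% growth drop at up to twice the top tested dose; inconclusive = flat curve with a 30 to 70% growth drop, or poor fit; inactive = opposite effect, flat curve, or crossing beyond the limit.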
System: not listed separately
Assay: iron-limited growth inhibition, mexAB-oprM mutant – whole organism, PAK mexAB-OprM mutant, OD600, EDDHA, dry powder, set 3, dose response (AID 624072)
Settings: P. aeruginosa PAK mexAB-oprM, EDDHA, OD600 growth, 28 h; at 100 µM (top of the series)
In short: (§1)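 Test system: Pseudomonas aeruginosa PAK efflux pump deletion mutant ΔmexAB-oprM; incubation: 28 h at 30 °C; buffer or medium: iron-limited succinate M9 medium, pH 7.0, with 2 µM EDDHA chelator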
With `COCCNC(C#N)c1ccc(Cl)cc1` (stereo not given) the activity change, negative = growth inhibition was -9.68% (inactive).

System: P. aeruginosa PAK mexAB-oprM, EDDHA, OD600 growth, 28 h
Assay: as above
Settings: not given
In short: as §1
With `N#CC(c1ccc(Cl)cc1)c1cccc(Cl)n1` (stereo not given) the AC35 was 5.35 µM. Work on `CCCCC(c1ccc(Cl)cc1)c1nn[nH]n1` (stereo not given) yielded an AC35 of 97.2 µM. With `N#CC(c1ccc(Cl)cc1)c1ncccc1Cl` (stereo not given) the AC35 was 6.94 µM. With `COCCC(C#N)c1ccc(F)cc1` (stereo not given) the AC35 was 98.3 µM. `N#CC(c1cccc(C(F)(F)F)n1)c1ccc(Cl)cc1F` (stereo not given) showed an AC35 of 4.24 µM. In the case of `N#CC(c1ccc(F)cc1)c1cccc(C(F)(F)F)n1` (stereo not given), the AC35 is reported as 3 µM. Compound `N#CC(c1ccc(Cl)cc1)c1ccc(Cl)cn1` (stereo not given) has an AC35 of 9.77 µM. `N#CC(c1ccc(Cl)cc1)c1cccc(C(F)(F)F)n1` (stereo not given) showed an AC35 of 3.92 µM. `N#CC(c1cccc(Cl)n1)c1ccc(Cl)cc1F` (stereo not given) showed an AC35 of 6.02 µM.
